From ChEMBL document CHEMBL4304819, “Natural product pectolinarigenin exhibits potent anti-metastatic activity in colorectal carcinoma cells in vitro and in vivo” (2019) come the findings set out here.

The structures appear in SMILES notation. The source made the active and inactive calls. No cut-off for these calls is given here.

For assay [1], the system named is CT26. Kind of assay: Anticlonogenic activity against mouse CT26 cells assessed as reduction in colony formation up to 40 uM incubated for 24 hrs supplemented with fresh medium containing compound every 3 days for 12 days by crystal violet staining-based microscopic analysis. It is filed as functional, cell-based. Summed up: (§1)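 Cells seeded at 400–800 per well in 6-well plates; after 24 h, treated with 0–40 μM in fresh medium (with or without compound) replaced every three days for 12 days. Colonies fixed in methanol, stained with 0.5% crystal violet for 15 min and counted by microscope; reported as surviving colonies, mean ± SD of three experiments.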

Assay [2] relates to SW48. Kind of assay: Anticlonogenic activity against human SW48 cells assessed as reduction in colony formation up to 40 uM incubated for 24 hrs supplemented with fresh medium containing compound every 3 days for 12 days by crystal violet staining-based microscopic analysis. It is filed as functional, cell-based. Summed up:
as §1

The test system of assay [3] is SW48. Kind of assay: Inhibition of colony formation in human SW48 cells assessed as reduction in number of colonies up to 40 uM incubated for 24 hrs supplemented with fresh medium containing compound every 3 days for 12 days by crystal violet staining-based microscopic analysis. It is filed as functional, cell-based. Summed up:
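400–800 cells per well seeded in 6-well plates; after 24 h, PEC (0–40 μM) added. Medium with or without compound replaced every three days for 12 days. Colonies washed in cold PBS, fixed in methanol, stained 15 min with 0.5% crystal violet and counted under a microscope. Mean ± SD of three experiments.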

The subject of assay [4] is CT26. Kind of assay: Induction of apoptosis in mouse CT26 cells assessed as early apoptotic cells at 10 uM after 48 hrs by Annexin V-FITC/propidium iodide staining-based flow cytometric analysis (reference value: 2.84 %). It is filed as functional. In short, it runs like this: (§2)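 CT26 cells seeded at 1–2 × 10^5 per well in six-well plates for 24 h, then exposed to PEC (0–40 μM) for 24 or 48 h. Cells harvested, washed twice in cold PBS, stained with Annexin V-FITC/PI and read by flow cytometry. Early apoptotic = Annexin V+ only; late apoptotic = Annexin V+/PI+. Mean ± SD of three experiments.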

Assay [5] concerns CT26. Kind of assay: Induction of apoptosis in mouse CT26 cells assessed as late apoptotic cells at 10 uM after 48 hrs by Annexin V-FITC/propidium iodide staining-based flow cytometric analysis (reference value: 6.49 %). It counts as functional. In short, it runs like this: as §2
A general note: A flow cytometer gives signals particle by particle.

For assay [6], the system named is CT26. Kind of assay: Induction of apoptosis in mouse CT26 cells assessed as necrotic cells at 10 uM after 48 hrs by Annexin V-FITC/propidium iodide staining-based flow cytometric analysis (reference value: 1.80 %). It counts as functional. Summed up: as §2
Assay [7] deals with HCT-116. Kind of assay: Induction of apoptosis in human HCT116 cells assessed as late apoptotic cells at 10 uM after 48 hrs by Annexin V-FITC/propidium iodide staining-based flow cytometric analysis (reference value: 3.87 %). It is filed as functional. Summed up: (§3)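 Cells (1–2 × 10^5 per well) seeded in six-well plates 24 h, treated at 0–40 μM for 24 h or 48 h, harvested, washed twice in cold PBS, stained with Annexin V-FITC/PI and analysed by flow cytometry; early (Annexin V only) and late (Annexin V and PI) apoptotic fractions quantified; three experiments.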

Assay [8] relates to HCT-116. Kind of assay: Induction of apoptosis in human HCT116 cells assessed as necrotic cells at 10 uM after 48 hrs by Annexin V-FITC/propidium iodide staining-based flow cytometric analysis (reference value: 8.24 %). It counts as functional. Summed up: as §3
Assay [9] deals with CT26. Kind of assay: Induction of apoptosis in mouse CT26 cells assessed as decrease in Bcl-2 protein expression up to 40 uM after 48 hrs by Western blot analysis. It counts as functional, cell-based. In short, it runs like this: (§4)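 Cells treated 48 h at 0, 10, 20 and 40 μM, washed in cold PBS, lysed in RIPA; protein equalized by Lowry assay, resolved by SDS-PAGE, transferred to PVDF, blocked 1 h at 37 °C, primary antibody overnight at 4 °C, secondary 1 h, ECL detection, densitometry. β-actin loading control.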
For orientation: Immunoblotting shows a protein as a band on a membrane.

Assay [10] relates to HCT-116. Kind of assay: Induction of apoptosis in human HCT116 cells assessed as decrease in Bcl-2 protein expression up to 40 uM after 48 hrs by Western blot analysis. It counts as functional, cell-based. Summed up: as §4
The test system of assay [11] is CT26. Kind of assay: Antimigratory activity against mouse CT26 cells assessed as inhibition of cell migration after 48 hrs by crystal violet staining based Boyden-chamber cell migration assay. It is filed as functional. Summed up:
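Boyden chamber, 8 μm pores: 1 × 10^5 cells in serum-free medium above, 10% FBS medium below, compound at various concentrations in both chambers; migration 48 h. Non-migrated cells swabbed off; migrated cells fixed in methanol, stained 0.5% crystal violet 20 min, counted in six random fields under light microscope; expressed as % inhibition versus untreated.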

The subject of assay [12] is CT26. Kind of assay: Antimetastatic activity against mouse CT26 cells allografted in Balb/c mouse assessed as decrease in CD11b-positive/Gr1-positive myeloid cells level in peripheral blood at 25 mg/kg, ip administered daily for 14 days starting from 6 days post implantation by flow cytometric analysis (reference value: 33.2 %). It counts as functional. Also on record: scale not given: the % may be the effect or the level left.

Assay [13] concerns CT26. Kind of assay: Antimetastatic activity against mouse CT26 cells allografted in Balb/c mouse assessed as decrease in CD11b-positive/Gr1-positive myeloid cells level in tumour at 50 mg/kg, ip administered daily for 14 days starting from 6 days post implantation flow cytometric analysis (reference value: 10 %). It is filed as functional. Set-up: scale not given: the % may be the effect or the level left.

As for `COc1ccc(-c2cc(=O)c3c(O)c(OC)c(O)cc3o2)cc1` [PECTOLINARIGENIN], the inhibition result with CT26 [1], with SW48 [2] and in the assay with SW48 [3] was “Active” each time. Further, the Activity in the assay with CT26 [4] was 3.57%; in the assay on CT26 [5] it was 15.5%; with CT26 [6], 3.82%; with HCT-116 [7], 5.81%; in the assay with HCT-116 [8], 3.98%; in the assay on CT26 [12], 26.7%. In addition, the Activity in the assay with CT26 [13] is 6.47%. The outcome with CT26 [9] and in the assay on HCT-116 [10] was Active. For the same compound, the inhibition entry with CT26 [11] was “Dose-dependent effect”.
